What all share (assay type): functional
In experiment [1] the test system is Staphylococcus aureus. Description: Antibacterial activity against erythromycin-sensitive Staphylococcus aureus ATCC 13709 by broth microdilution method. Put shortly: (§1)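 Broth microdilution following CLSI guidelines, using two-fold serial dilutions of compound. Bacteria were first grown on appropriate agar plates. Read-out is growth inhibition, reported as MIC.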

Experiment [2] relates to Streptococcus pneumoniae. Description: Antibacterial activity against erythromycin-sensitive Streptococcus pneumoniae SP 030 by broth microdilution method. Put shortly: (§2)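 Broth microdilution following CLSI guidelines, except that 5% horse serum replaced lysed blood in the Streptococcus medium. Two-fold serial dilutions of compound were used. Bacteria were first grown on appropriate agar plates. Read-out is growth inhibition, reported as MIC.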
(In general: Dilution methods test growth across graded concentrations, often in twofold steps.)

Experiment [3] deals with Streptococcus pyogenes. Briefly: Antibacterial activity against erythromycin-sensitive Streptococcus pyogenes 3565 by broth microdilution method. Put shortly: as §2
The test system of experiment [4] is Staphylococcus aureus. Description: Antibacterial activity against efflux-mediated macrolide-resistant Staphylococcus aureus PK1 by broth microdilution method. An outline of the steps: (§3)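 Standard CLSI broth microdilution MIC test with automated double dilutions of compound. Bacteria were pre-grown on appropriate agar plates.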
Experiment [5] concerns Streptococcus pneumoniae. Description: Antibacterial activity against efflux-mediated macrolide-resistant Streptococcus pneumoniae Ci137 by broth microdilution method. An outline of the steps: (§4)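 CLSI broth microdilution MIC with automated double dilutions of compound. The medium was supplemented with 5% horse serum in place of lysed blood. Bacteria were pre-grown on appropriate agar plates.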

For experiment [6], the system named is Streptococcus pyogenes. Briefly: Antibacterial activity against efflux-mediated macrolide-resistant Streptococcus pyogenes Finland 2 by broth microdilution method. Put shortly:
as §4

Experiment [7] concerns Staphylococcus aureus. Briefly: Antibacterial activity against inducible macrolide, lincosamide and streptogramin B-resistant Staphylococcus aureus 90256/97 by broth microdilution method. An outline of the steps:
as §3

Experiment [8] has as its system Streptococcus pneumoniae. Description: Antibacterial activity against inducible macrolide-resistant, constitutive lincosamide and streptogramin-resistant Streptococcus pneumoniae 134 GR M by broth microdilution method. Put shortly: as §4
For experiment [9], the system named is Streptococcus pyogenes. Briefly: Antibacterial activity against inducible macrolide-lincosamide-streptogramin B resistant Streptococcus pyogenes Finland 11 by broth microdilution method. An outline of the steps: as §4
The test system of experiment [10] is Streptococcus pneumoniae. Briefly: Antibacterial activity against constitutive macrolide, lincosamide, streptogramin-resistant Streptococcus pneumoniae 58 spain by broth microdilution method. Put shortly: as §4
In experiment [11] the test system is Streptococcus pyogenes. Description: Antibacterial activity against constitutive macrolide, lincosamide, streptogramin-resistant Streptococcus pyogenes 166 GR-Micro by broth microdilution method. An outline of the steps: as §4
In experiment [12] the test system is Staphylococcus aureus. Description: Antibacterial activity against constitutive macrolide, lincosamide, streptogramin-resistant Staphylococcus aureus PK2 by broth microdilution method. Put shortly: as §3
A further experiment has as its system Haemophilus influenzae. Description: Antibacterial activity against Haemophilus influenzae ATCC 49247 by broth microdilution method. An outline of the steps: as §1
Another experiment deals with Moraxella catarrhalis. Briefly: Antibacterial activity against Moraxella catarrhalis ATCC 23246 by broth microdilution method. Put shortly:
as §1

Values after ≈ are worked out from the molar mass of the structure shown.

As to `CC[C@H]1OC(=O)[C@H](C)[C@@H](O[C@H]2C[C@@](C)(OC)[C@@H](OC(=O)CCN(C)CCNc3cc4c(=O)c(C(=O)NCCO)cn(C5CC5)c4cc3Cl)[C@H](C)O2)[C@H](C)[C@@H](O[C@@H]2O[C@H](C)C[C@H](N(C)C)[C@H]2O)[C@](C)(O)C[C@@H](C)CN(C)[C@H](C)[C@@H](O)[C@]1(C)O`, the MIC against Staphylococcus aureus [1] was 2 µg/mL (≈ 1.69 µM); in the experiment on Streptococcus pneumoniae [2], not above 0.125 µg/mL; against Streptococcus pyogenes [3], not above 0.125 µg/mL; in the experiment with Staphylococcus aureus [4], 32 µg/mL (≈ 27.1 µM); against Streptococcus pneumoniae [5], 0.5 µg/mL (≈ 0.423 µM); with Streptococcus pyogenes [6] it was 2 µg/mL (≈ 1.69 µM). Also, the MIC was more than 64 µg/mL in the experiment on Staphylococcus aureus [7]; 4 µg/mL (≈ 3.38 µM) in the experiment with Streptococcus pneumoniae [8]; 2 µg/mL (≈ 1.69 µM) against Streptococcus pyogenes [9]; 32 µg/mL (≈ 27.1 µM) in the experiment with Streptococcus pneumoniae [10]; more than 64 µg/mL in the experiment with Streptococcus pyogenes [11]; more than 64 µg/mL in the experiment with Staphylococcus aureus [12]. Also, the MIC was determined as 4 µg/mL (≈ 3.38 µM) in the experiment with Haemophilus influenzae and 1 µg/mL (≈ 0.846 µM) in the experiment with Moraxella catarrhalis.

The record behind these values is ChEMBL document CHEMBL1921709, “Synthesis and activity of new macrolones: conjugates between 6(7)-(2'-aminoethyl)-amino-1-cyclopropyl-3-carboxylic acid (2'-hydroxyethyl) amides and 4″-propenoyl-azithromycin” (2011).
